# Yeast lifespan up: yeast lifespan extension | hit rate 0.68% among 130,000 | inhibition of the nicotinamide effect, % at 10 µM | S. cerevisiae growth with nicotinamide, OD615; deaD strain in restrictive glucose medium;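 active = inhibition above a set limit, placed 3 SD over the median of all compounds, cut at about 26% in these data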;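 note: 0% = nicotinamide-treated wells and 100% = cells grown without nicotinamide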
#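 Assay system: engineered S. cerevisiae DeaD replicative-lifespan strain, galactose-grown log-phase cells; medium: restrictive CSMM-D dextrose medium; also added: nicotinamide, 1.5 mM, co-present with compound; schedule: 48 h compound exposure at 30 °C, humidified; detection: absorbance at 615 nm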
# BB579 growth dn: chemicals that inhibit yeast BB579 growth in restrictive medium (lifespan-shortening candidates); S. cerevisiae BB579 growth, OD615, 48 h; inhibition, % at 10 µM; hit rate 0.51% among 140,000; AID 804;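 active = inhibition above a set limit, 3 SD over the mean compound inhibition, cut at about 44% in these data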
#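 System: Saccharomyces cerevisiae DeaD strain BB579, replicative lifespan model yeast. Buffer or medium: restrictive glucose-based CSMM-D medium. Doses: one dose, 10 µM compound with 0.25% DMSO. Timing: 4 h preincubation and 48 h exposure at 30 °C. Detection: turbidity as optical density at 615 nm. Benchmarks: amphotericin B 10 µg/mL, positive.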
# sdo1 growth: restores growth of sdo1-depleted yeast | z-score at 10 µM | S. cerevisiae sdo1-depleted JHY4D growth rescue, OD600 30 h; stronger effect = higher value; pdr5 snq2 efflux-pump mutant strain | hit rate 0.21% among 140,000;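 active = z-score above 3 at both the 24 hr and the 30 hr optical density reads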;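 note: z-score against mean and SD of all compound wells on the same plate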
# RAM inhibit: yeast RAM network inhibition; hit rate 1.8% among 190,000; S. cerevisiae dse1pr::URA3 reporter, 5-FOA growth OD615, 2 d; analog-sensitive cbk1-as2 kinase mutant strain; inhibition, % at 50 µM;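 active = inhibition above a set limit, 3 SD over mean compound inhibition, cut at about 8.4% in these data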;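 note: 0% = DMSO-only wells with no growth and 100% = 10 µM 1-NA-PP1 full growth; inhibition rescues growth on 5-FOA so higher OD means more RAM inhibition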
# * hit, by the source's call; . = no result shown. Most compounds without a hit are left out; they make up all but 2.7% or so of the library.
SMILES,Yeast lifespan up,BB579 growth dn,sdo1 growth,RAM inhibit
CCOc1ccc(/C=C/C(O)=C2/C(=O)NC3(C)CC2c2ccccc2O3)cc1OC (stereo not given),.,.,.,3
CC(=O)c1ccc(NC(=O)COC(=O)CCC(=O)c2cccs2)cc1,-5,-31,0.2,2
CNC(=S)N/N=C(\C)c1ccc(N2CCOCC2)cc1,-6,70*,2.3,0
C/C(=N\Nc1ccc(F)cc1F)c1ccc(Br)s1,.,.,.,-1
Cc1cc(C)cc(NS(=O)(=O)c2cnc(Cl)c(Cl)c2)c1,-18,76*,-1.6,-1
COc1cc2c3c(c1)/C(=C1/SC(NC(C)=O)=NC1=O)C(=O)N3C(C)(C)C=C2C,-15,-72,-0.17,5
CCCCOc1ccccc1NC(=O)c1ccco1,-19,-28,-0.86,0
COc1ccc([N+](=O)[O-])cc1NC(=O)c1ccc(CN(c2ccc(C)c(C)c2)S(C)(=O)=O)cc1,-1,-7,-1.2,9.7*
CCOC(=O)CN(c1cc([N+](=O)[O-])ccc1OC)S(C)(=O)=O,.,.,.,0
COc1cccc(OCC(=O)N(Cc2nc(-c3ccc(Cl)cc3)no2)C(C)C)c1,-5,-18,-1.9,10*
OC(COc1ccc(CN2CCCCO2)cc1)CN1CCCCC1 (stereo not given),.,.,.,1
C=C(C)COc1ccc(-c2n[nH]c(C)c2-c2ccc(Br)cc2)c(O)c1,-15,-31,-2,10*
Cc1cc(C(=O)COc2ncnc3sccc23)c(C)n1C1CC1,55,6,-1.6,0
CC1CN(c2ncnc3c2c(-c2ccccc2)cn3-c2ccc(F)cc2)CC(C)O1 (stereo not given),.,.,.,8.7*
Cc1cc(O)c(/C=N/Nc2ccccc2)c(=O)o1,-16,87*,-0.93,0
CCCc1cc(NCc2ccccn2)n2c(nc3ccccc32)c1C#N,.,.,.,11*
S=C(NCc1ccncc1)Nc1cccc(Cl)c1,9,-39,0.24,1
COc1ccc(Nc2cnn(-c3nc4ccccc4s3)c(=O)c2Cl)cc1,-1,78*,-1.6,5
Cc1cc(C)c(COc2ccc(/C=N/n3c(C)n[nH]c3=S)cc2)c(C)c1,-2,-23,-0.93,2
CCSC1=N/C(=C\c2ccccc2)C(=O)N1c1ccc(OC)cc1,.,.,.,10*
CCOC(=O)Cc1cc(=O)[nH]c(/N=C(\N)Nc2ccc(C)c(C)c2)n1,.,.,.,2
COc1ccc(C(=O)c2ccc(CC(=O)O)s2)cc1,.,.,.,0
O=C(CSc1nnc(-c2cccc(S(=O)(=O)N3CCCCC3)c2)o1)c1ccc[nH]1,-12,-37,-2.1,1
O=C(/C(=C/c1ccc(Cl)cc1)c1nc2ccccc2[nH]1)c1cccs1,31*,-25,-2.8,0
O=C(Oc1ccc2c(-c3ccccc3)cc(=O)oc2c1)C1CCCCC1,-11,-30,-0.48,9.3*
SMILES,Yeast lifespan up,BB579 growth dn,sdo1 growth,RAM inhibit
CCOc1ccc(C(C)=O)cc1N1C(=O)C2C3C=CC(C3)C2C1=O (stereo not given),-5,-12,-0.16,3
O=C1C=CC2C(c3ccc4c(c3)OCO4)CC1N2Cc1ccccc1 (stereo not given),50*,-33,-1.3,0
COc1cc(-c2nc3ccc4ccccc4c3c3c2CCC3)ccc1O,-9,85*,-1.4,3
O=C(/C(=C\c1ccccc1)c1nc2ccccc2[nH]1)c1ccc(Cl)cc1,7,-45,-1.9,1
CC1=NN(c2nc(-c3ccc(C)cc3)cs2)C(=O)C1N=Nc1ccc2ccccc2c1 (stereo not given),-2,-45,0.18,11*
CCN(CC)S(=O)(=O)c1ccc(OC)c(NC(=O)CSc2cc(Cl)ccc2Cl)c1,4,-35,-0.36,9.2*
O=S(=O)(NC1CC2CCC1C2)c1ccc(Br)s1 (stereo not given),-29,98*,-1.3,-1
N#Cc1ccc(-c2ccccc2)nc1Sc1ccc(F)cc1,4,-58,0.7,6
Cc1ccc(C(C(=O)NC2CCCCC2)N(CC2CCCO2)C(=O)CNC(=O)c2cccs2)cc1 (stereo not given),-15,-20,0.44,8.9*
CC(=O)NC(Cc1cccc(F)c1)C(=O)NC1CCN(c2nnnn2-c2ccccc2)CC1 (stereo not given),.,.,.,0
Cc1ccc(NC(=O)CSc2nc3c(cc2C#N)C(=O)CCC3)cc1S(=O)(=O)N(C)C,6,-43,0.39,8.5*
CCn1c(C)nc2cc(C(=O)N/N=C/c3ccc(N4CCOCC4)cc3)ccc21,.,.,.,1
COc1ccc(-c2[nH]ncc2-c2ccc3c(c2)OCCO3)c(O)c1,-20,-10,-1.9,10*
CC(CO)Nc1nc(SCc2ccccc2)nc2sc3c(c12)CCC3 (stereo not given),-30,-32,-1.7,1

# Screening data (PubChem BioAssay)
